According to ChEMBL document CHEMBL1154945, “Decahydroisoquinoline derivatives as novel non-peptidic, potent and subtype-selective somatostatin sst(3) receptor antagonists” (Bioorg Med Chem Lett, 2010):

Tests used:
[1] = molecular target: Somatostatin receptor type 1 (Homo sapiens, UniProt P30872); experiment: Binding affinity to human SST1 receptor
Homo sapiens [2] = organism: Homo sapiens; experiment: Selectivity for human SST3 over human SST1
[3] = molecular target: T1, Somatostatin receptor type 3 (Homo sapiens, UniProt P32745); experiment: Binding affinity to human SST3 receptor
T1 sequence (P32745 whole entry): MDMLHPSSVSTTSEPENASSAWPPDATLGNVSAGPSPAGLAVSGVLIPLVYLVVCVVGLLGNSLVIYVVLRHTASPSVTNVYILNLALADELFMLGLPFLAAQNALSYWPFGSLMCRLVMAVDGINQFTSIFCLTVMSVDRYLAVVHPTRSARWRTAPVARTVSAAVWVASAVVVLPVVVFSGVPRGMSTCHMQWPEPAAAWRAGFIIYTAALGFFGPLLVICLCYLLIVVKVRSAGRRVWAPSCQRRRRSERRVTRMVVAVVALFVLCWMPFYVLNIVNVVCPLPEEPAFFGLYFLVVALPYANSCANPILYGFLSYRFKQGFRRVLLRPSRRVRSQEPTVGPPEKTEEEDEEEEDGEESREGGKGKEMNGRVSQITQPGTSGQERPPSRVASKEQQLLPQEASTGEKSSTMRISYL

[4] = molecular target: Somatostatin receptor type 2 (Rattus norvegicus, UniProt P30680); experiment: Displacement of [125I]SRIF-14 from rat cortex membrane SST2 receptor
Chain of Somatostatin receptor type 2 (Rattus norvegicus, UniProt P30680) (P30680 whole entry): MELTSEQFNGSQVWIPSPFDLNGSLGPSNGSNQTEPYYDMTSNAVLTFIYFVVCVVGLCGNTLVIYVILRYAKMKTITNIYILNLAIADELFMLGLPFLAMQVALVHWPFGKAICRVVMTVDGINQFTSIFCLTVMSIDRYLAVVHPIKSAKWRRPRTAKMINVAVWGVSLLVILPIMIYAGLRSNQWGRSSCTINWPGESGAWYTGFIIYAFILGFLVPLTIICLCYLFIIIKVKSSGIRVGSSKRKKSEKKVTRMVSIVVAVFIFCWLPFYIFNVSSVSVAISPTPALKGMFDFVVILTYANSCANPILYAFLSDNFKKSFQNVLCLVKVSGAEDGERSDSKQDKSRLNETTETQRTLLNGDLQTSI

[5] = molecular target: Somatostatin receptor type 1 (Rattus norvegicus, UniProt P28646); experiment: Displacement of [125I]SRIF-14 from rat cortex membrane SST1 receptor
Chain of Somatostatin receptor type 1 (Rattus norvegicus, UniProt P28646) (P28646 whole entry): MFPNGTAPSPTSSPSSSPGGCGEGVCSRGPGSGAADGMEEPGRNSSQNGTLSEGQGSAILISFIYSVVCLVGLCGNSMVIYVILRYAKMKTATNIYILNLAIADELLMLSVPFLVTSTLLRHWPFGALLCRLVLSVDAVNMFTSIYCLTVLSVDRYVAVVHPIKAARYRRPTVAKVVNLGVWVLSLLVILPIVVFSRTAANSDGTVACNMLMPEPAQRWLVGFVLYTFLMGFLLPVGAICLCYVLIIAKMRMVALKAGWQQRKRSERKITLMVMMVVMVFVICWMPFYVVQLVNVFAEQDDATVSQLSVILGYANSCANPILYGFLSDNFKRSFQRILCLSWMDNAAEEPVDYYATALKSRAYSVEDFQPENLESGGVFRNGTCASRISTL

[6] = molecular target: Somatostatin receptor type 2 (Homo sapiens, UniProt P30874); experiment: Binding affinity to human SST2 receptor
Chain of Somatostatin receptor type 2 (Homo sapiens, UniProt P30874) (P30874 whole entry): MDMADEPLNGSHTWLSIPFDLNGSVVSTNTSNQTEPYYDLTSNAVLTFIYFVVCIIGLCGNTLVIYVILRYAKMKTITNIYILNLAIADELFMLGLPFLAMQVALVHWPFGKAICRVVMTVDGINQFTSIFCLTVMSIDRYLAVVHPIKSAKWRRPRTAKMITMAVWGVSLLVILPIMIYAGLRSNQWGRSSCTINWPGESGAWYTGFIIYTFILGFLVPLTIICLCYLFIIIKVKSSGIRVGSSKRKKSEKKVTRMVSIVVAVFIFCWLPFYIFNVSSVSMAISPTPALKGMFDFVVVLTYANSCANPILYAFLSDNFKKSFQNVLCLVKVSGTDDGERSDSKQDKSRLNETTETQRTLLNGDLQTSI

[7] = molecular target: Somatostatin receptor type 4 (Homo sapiens, UniProt P31391); experiment: Binding affinity to human SST4 receptor
Chain of Somatostatin receptor type 4 (P31391 whole entry): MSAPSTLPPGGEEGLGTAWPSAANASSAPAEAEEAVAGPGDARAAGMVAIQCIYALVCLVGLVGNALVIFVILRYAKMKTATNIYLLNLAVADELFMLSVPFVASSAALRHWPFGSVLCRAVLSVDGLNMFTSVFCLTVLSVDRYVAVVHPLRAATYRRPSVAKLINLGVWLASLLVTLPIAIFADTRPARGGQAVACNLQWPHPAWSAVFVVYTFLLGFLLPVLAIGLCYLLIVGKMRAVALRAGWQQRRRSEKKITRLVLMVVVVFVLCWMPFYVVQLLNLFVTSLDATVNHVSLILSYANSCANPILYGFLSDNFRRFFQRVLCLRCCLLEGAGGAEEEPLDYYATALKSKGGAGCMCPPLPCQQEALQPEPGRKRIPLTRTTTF

[8] = molecular target: Somatostatin receptor type 5 (Homo sapiens, UniProt P35346); experiment: Binding affinity to human SST5 receptor
Chain of Somatostatin receptor type 5 (P35346 whole entry): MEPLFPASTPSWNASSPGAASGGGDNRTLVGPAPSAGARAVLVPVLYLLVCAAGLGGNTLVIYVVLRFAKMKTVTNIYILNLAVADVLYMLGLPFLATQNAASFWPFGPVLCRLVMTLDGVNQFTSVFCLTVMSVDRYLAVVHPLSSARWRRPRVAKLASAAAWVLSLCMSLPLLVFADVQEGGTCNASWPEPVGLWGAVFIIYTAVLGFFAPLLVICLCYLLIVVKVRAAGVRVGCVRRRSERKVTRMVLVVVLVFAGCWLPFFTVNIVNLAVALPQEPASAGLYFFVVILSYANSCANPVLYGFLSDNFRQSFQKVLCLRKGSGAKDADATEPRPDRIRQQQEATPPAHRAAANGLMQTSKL

[9] = molecular target: T1, Somatostatin receptor type 3; experiment: Antagonist activity at human recombinant SST3 receptor expressed in CHO cells assessed as inhibition of SRIF14-induced cAMP accumulation; format: functional, cell-based
Outline: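 cAMP-based functional assay with human recombinant sst3 receptors expressed in CHO cells; test agent's antagonism of SRIF-14 response measured, pKB derived; n = 6.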

Homo sapiens [10] = organism: Homo sapiens; experiment: Selectivity for human SST3 over human SST2
Homo sapiens [11] = organism: Homo sapiens; experiment: Selectivity for human SST3 over human SST4
Homo sapiens [12] = organism: Homo sapiens; experiment: Selectivity for human SST3 over human SST5

Chain of Somatostatin receptor type 1 (Homo sapiens, UniProt P30872) (P30872 whole entry): as the sequence (P28646 whole entry) above, with P8S, T11S, S16P, G20S, V25G, C26G, S32A, S45A, A385T, S389T counted along it

| SMILES | Kd [1] [nM] | Kd [3] [nM] | further results |
| --- | --- | --- | --- |
| CC(Cc1ccc2c(c1)OCO2)CN1C[C@H]2CCCC[C@H]2[C@@H](C(=O)N2CCN(c3ccc([N+](=O)[O-])cc3)CC2)C1 (mixture of isomers) | 912 | 11 | Ratio (Homo sapiens [2]): 100 |
| CC(Cc1ccc2c(c1)OCO2)CN1CC2CCCCC2C(C(=O)N2CCN(c3cccc4nonc34)CC2)C1 (centres undefined) |  | 91.2 |  |
| CC(Cc1ccc2c(c1)OCO2)CN1CC2CCCCC2C(C(=O)N2CCN(c3cccc4nncn34)CC2)C1 (centres undefined) |  | 2690 |  |
| CC(Cc1ccc2c(c1)OCO2)CN1CC2CCCCC2C(C(=O)N2CCN(c3cccc4nsnc34)CC2)C1 (centres undefined) |  | 191 |  |
| CC(Cc1ccc2c(c1)OCO2)CN1CC2CCCCC2C(C(=O)N2CCN(c3cccc(C(F)(F)F)n3)CC2)C1 (centres undefined) |  | 741 |  |
| CC(Cc1ccc2c(c1)OCO2)CN1CC2CCCCC2C(C(=O)N2CCN(c3ccc4nsnc4n3)CC2)C1 (centres undefined) |  | 95.5 |  |
| CC(Cc1ccc2c(c1)OCO2)CN1CC2CCCCC2C(C(=O)N2CCN(c3cc4nccnc4cn3)CC2)C1 (centres undefined) |  | 1580 |  |
| CC(Cc1ccc2c(c1)OCO2)CN1CCCC(C(=O)N2CCN(c3ccc([N+](=O)[O-])cc3)CC2)C1 (racemic) | 102 | 85.1 |  |
| O=C(C1CCCN(CCC2c3ccccc3-c3ccccc32)C1)N1CCN(c2ccc([N+](=O)[O-])cc2)CC1 (racemic) | 120 | 117 |  |
| CC(Cc1ccc2c(c1)OCO2)CN1CC2CCCCC2C(C(=O)N2CCN(c3ccc4nccnc4n3)CC2)C1 (centres undefined) |  | 107 |  |
| CN(CCC(=O)N1CCN(c2ccc([N+](=O)[O-])cc2)CC1)CCC1c2ccccc2-c2ccccc21 | 7.59 | 1050 |  |
| CC(Cc1ccc2c(c1)OCO2)CN1C[C@H](C(=O)N2CCN(c3ccc([N+](=O)[O-])cc3)CC2)C[C@@H]2CCCC[C@@H]21 (mixture of isomers) | 490 | 162 |  |
| CC(Cc1ccc2c(c1)OCO2)CN1CC2CCCCC2C(C(=O)N2CCN(c3ccc(Cl)cn3)CC2)C1 (centres undefined) |  | 91.2 |  |
| CC(Cc1ccc2c(c1)OCO2)CN1C[C@@H](C(=O)N2CCN(c3ccc([N+](=O)[O-])cc3)CC2)C[C@@H]2CCCC[C@H]21 (mixture of isomers) | 537 | 155 |  |
| CC(Cc1ccc2c(c1)OCO2)CN1C[C@@H](C(=O)N2CCN(c3ccc([N+](=O)[O-])cc3)CC2)C[C@@H]2CCCC[C@@H]21 (mixture of isomers) | 2450 | 1230 |  |
| CC(Cc1ccc2c(c1)OCO2)CN1CC2CCCCC2C(C(=O)N2CCN(c3cccc(Cl)n3)CC2)C1 (centres undefined) |  | 407 |  |

| SMILES | Kd [1] [nM] | Kd [3] [nM] | further results |
| --- | --- | --- | --- |
| COC(=O)c1cc(CC(C)CN2C[C@@H]3CCCC[C@@H]3[C@H](C(=O)N3CCN(c4ccc([N+](=O)[O-])cc4)CC3)C2)cc(C(=O)OC)c1 (mixture of isomers) | 398 | 1.35 |  |
| CC(Cc1ccc2c(c1)OCO2)CN1CC2CCCCC2C(C(=O)N2CCN(c3cccc4nccn34)CC2)C1 (centres undefined) |  | 1260 |  |
| CC(Cc1ccc2c(c1)OCO2)CN1CC2CCCCC2C(C(=O)N2CCN(c3ccccn3)CC2)C1 (centres undefined) |  | 331 |  |
| COC(=O)c1cc(C[C@H](C)CN2C[C@@H]3CCCC[C@@H]3[C@H](C(=O)N3CCN(c4ccc([N+](=O)[O-])cc4)CC3)C2)cc(C(=O)OC)c1 | 933 | 1.23 | Ratio (Homo sapiens [2]): 760 |
| Cc1nc2ccc(C[C@H](C)CN3C[C@@H]4CCCC[C@@H]4[C@H](C(=O)N4CCN(c5ccc(F)c(F)c5)CC4)C3)cn2n1 |  |  | Ratio (Homo sapiens [2]): 620 |
| CC(Cc1ccc2c(c1)OCO2)CN1CC2CCCCC2C(C(=O)N2CCN(c3ccc4nccn4n3)CC2)C1 (centres undefined) |  | 240 |  |
| COC(=O)c1cc(CC(C)CN2CC3CCCCC3C(C(=O)N3CCN(c4ccc([N+](=O)[O-])cc4)CC3)C2)cc(C(=O)OC)c1 (racemic) | 1000 | 2.88 |  |
| CC(Cc1ccc2c(c1)OCO2)CN1C[C@H]2CCCC[C@H]2[C@H](C(=O)N2CCN(c3ccc([N+](=O)[O-])cc3)CC2)C1 (mixture of isomers) | 6170 | 1120 |  |
| COC(=O)c1cc(C[C@@H](C)CN2C[C@@H]3CCCC[C@@H]3[C@H](C(=O)N3CCN(c4ccc([N+](=O)[O-])cc4)CC3)C2)cc(C(=O)OC)c1 | 437 | 2.24 |  |
| CC(Cc1ccc2c(c1)OCO2)CN1CC2CCCCC2C(C(=O)N2CCN(c3cccc(=O)n3C)CC2)C1 (centres undefined) |  | 2400 |  |
| CC(Cc1ccc2c(c1)OCO2)CN1CC2CCCCC2C(C(=O)N2CCN(c3ccc4nonc4n3)CC2)C1 (centres undefined) |  | 19.5 |  |
| COC(=O)c1cc(CC(C)CN2C[C@H]3CCCC[C@H]3[C@@H](C(=O)N3CCN(c4ccc([N+](=O)[O-])cc4)CC3)C2)cc(C(=O)OC)c1 (mixture of isomers) | 2340 | 107 |  |
| CC(Cc1ccc2c(c1)OCO2)CN1CC2CCCCC2C(C(=O)N2CCN(c3ccc(C#N)cn3)CC2)C1 (centres undefined) |  | 79.4 |  |
| CC(Cc1ccc2c(c1)OCO2)CN1CC2CCCCC2C(C(=O)N2CCN(c3cccc4nccnc34)CC2)C1 (centres undefined) |  | 1350 |  |
| O=C(CCN(CCC1c2ccccc2-c2ccccc21)CC1CC1)N1CCN(c2ccc([N+](=O)[O-])cc2)CC1 | 77.6 | 302 |  |

Now from value to compound, other results behind:

| Kd [1] [nM] | Kd [3] [nM] | SMILES | further results |
| --- | --- | --- | --- |
|  | 20 | CC(Cc1ccc2c(c1)OCO2)CN1CC2CCCCC2C(C(=O)N2CCN(c3ccc4nonc4c3)CC2)C1 (centres undefined) |  |
| 724 | 3630 | COc1ccc(C[C@@H](C)CN2C[C@H]3CCCC[C@H]3[C@@H](C(=O)N3CCN(c4ccc(F)c(F)c4)CC3)C2)cn1 | Kd [4]: 20900 nM; Kd [5]: 813 nM; Kd [6]: 38000 nM; Kd [7]: 6170 nM; Kd [8]: 91200 nM; pKb [9]: 5.1 |
| 912 | 8.51 | C[C@@H](Cc1ccc2c(c1)OCO2)CN1C[C@@H]2CCCC[C@@H]2[C@H](C(=O)N2CCN(c3ccc(F)c(F)c3)CC2)C1 |  |
| 1910 | 28.8 | CCNc1ccc(C[C@H](C)CN2C[C@@H]3CCCC[C@@H]3[C@H](C(=O)N3CCN(c4ccc(F)c(F)c4)CC3)C2)cn1 |  |
| 9120 | 34.7 | C[C@@H](Cc1ccc2ncnn2c1)CN1C[C@@H]2CCCC[C@@H]2[C@H](C(=O)N2CCN(c3ccc(F)c(F)c3)CC2)C1 |  |
|  | 20.9 | CC(Cc1ccc2c(c1)OCO2)CN1CC2CCCCC2C(C(=O)N2CCN(c3ccc(F)c(F)c3)CC2)C1 (centres undefined) |  |
| 1620 | 11 | C[C@@H](Cc1ccc2ocnc2c1)CN1C[C@@H]2CCCC[C@@H]2[C@H](C(=O)N2CCN(c3ccc(F)c(F)c3)CC2)C1 |  |
| 2340 | 14.1 | CCOc1ccc(C[C@H](C)CN2C[C@@H]3CCCC[C@@H]3[C@H](C(=O)N3CCN(c4ccc(F)c(F)c4)CC3)C2)cn1 |  |
| 1380 | 3.39 | Cc1nc2cc(C[C@H](C)CN3C[C@@H]4CCCC[C@@H]4[C@H](C(=O)N4CCN(c5ccc(F)c(F)c5)CC4)C3)ccc2o1 | Kd [4]: 229 nM; Kd [5]: 457 nM; Kd [6]: 5500 nM; Ratio (Homo sapiens [10]): > 150; Ratio (Homo sapiens [11]): 120; Ratio (Homo sapiens [12]): > 150; Kd [7]: 417 nM; Kd [8]: 1100 nM |
|  | 200 | CC(Cc1ccc2c(c1)OCO2)CN1CC2CCCCC2C(C(=O)N2CCN(c3cccc(F)c3)CC2)C1 (centres undefined) |  |
|  | 57.5 | CC(Cc1ccc2c(c1)OCO2)CN1CC2CCCCC2C(C(=O)N2CCN(c3ccc(F)cc3)CC2)C1 (centres undefined) |  |
| 39.8 | 107 | Cc1cn2cc(C[C@H](C)CN3C[C@@H]4CCCC[C@@H]4[C@H](C(=O)N4CCN(c5ccc(F)c(F)c5)CC4)C3)ccc2n1 | Ratio (Homo sapiens [2]): 0.4 |
| 2630 | 10.7 | C[C@@H](Cc1ccc2nccnc2c1)CN1C[C@@H]2CCCC[C@@H]2[C@H](C(=O)N2CCN(c3ccc(F)c(F)c3)CC2)C1 |  |
| 1550 | 7.76 | C[C@@H](Cc1ccc2nsnc2c1)CN1C[C@@H]2CCCC[C@@H]2[C@H](C(=O)N2CCN(c3ccc(F)c(F)c3)CC2)C1 | Kd [4]: 151 nM; Kd [5]: 1170 nM; Kd [6]: 3550 nM; Ratio (Homo sapiens [10]): > 150; Ratio (Homo sapiens [11]): 130; Ratio (Homo sapiens [12]): > 150; Kd [7]: 1020 nM; Kd [8]: 1660 nM |
